E coli Lon inh = inhibitors of E. coli Lon protease, primary screen, biochemical, fluorescence polarization; P0A9M0; purified E. coli Lon protease; inhibition, % at 7.94 µM; 0.42% of 360,000 active; in the data active = inhibition above about 13%, passing the limit was not always enough
PRMT1 inh = PRMT1 methyltransferase inhibitors, primary screen, biochemical, fluorescence polarization; recombinant PRMT1, activity-based probe fluorescence polarization; inhibition, % at 2.79 µM; 1.3% of 370,000 active; AID 652257, 2013;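 active = inhibition above about 21% made by adding two undisclosed values, limit read from the data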
PAD4 inh = human PAD4 inhibitors, primary screen, biochemical, fluorescence polarization, 1536-well format. Protein-arginine deiminase type-4 (Homo sapiens), Q9UM07. recombinant PAD4, RCA probe fluorescence polarization. inhibition, % at 6.36 µM. 0.41% of 330,000 active. AID 485272, 2010;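 active = percent inhibition above a cutoff equal to the mean of all tested compounds plus 3 SD, cut at about 15% in these data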
Target sequence (Q9UM07 whole entry, looked up): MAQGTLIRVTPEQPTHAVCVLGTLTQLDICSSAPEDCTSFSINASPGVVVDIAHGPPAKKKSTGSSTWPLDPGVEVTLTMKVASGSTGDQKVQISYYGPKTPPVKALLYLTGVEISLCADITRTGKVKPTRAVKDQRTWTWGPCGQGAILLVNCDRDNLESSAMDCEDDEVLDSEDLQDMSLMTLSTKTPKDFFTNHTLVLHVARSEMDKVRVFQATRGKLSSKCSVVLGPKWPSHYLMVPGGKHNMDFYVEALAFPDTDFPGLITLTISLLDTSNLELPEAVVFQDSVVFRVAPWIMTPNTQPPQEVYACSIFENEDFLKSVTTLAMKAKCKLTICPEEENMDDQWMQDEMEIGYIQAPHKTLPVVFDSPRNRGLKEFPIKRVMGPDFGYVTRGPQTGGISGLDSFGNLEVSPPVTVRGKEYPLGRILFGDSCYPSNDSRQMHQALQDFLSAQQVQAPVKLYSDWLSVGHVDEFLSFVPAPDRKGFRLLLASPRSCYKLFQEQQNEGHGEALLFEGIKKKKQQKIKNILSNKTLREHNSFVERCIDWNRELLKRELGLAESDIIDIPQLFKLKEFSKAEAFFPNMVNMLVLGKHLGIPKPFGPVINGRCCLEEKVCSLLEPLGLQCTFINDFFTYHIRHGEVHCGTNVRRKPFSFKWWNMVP
GSTO1 inh = inhibitors of recombinant GSTO1, primary screen, counter-screen for RBBP9 inhibitor project, biochemical, fluorescence polarization; 1.1% of 300,000 active; inhibition, % at 5.96 µM; Glutathione S-transferase omega-1 (Homo sapiens), P78417; activity-based probe fluorescence polarization;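 active = inhibition above the campaign mean inhibition plus 3 SD, cut at about 35% in these data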
TDP2 absorb = human TDP2 enzyme inhibitors, primary screen, biochemical, epi absorbance, recombinant enzyme. Tyrosyl-DNA phosphodiesterase 2 (Homo sapiens), O95551. T5PNP hydrolysis, p-nitrophenol absorbance 415 nm. inhibition, % at 12.8 µM. 0.34% of 370,000 active. AID 720702, 2013;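 active = inhibition above the mean of all tested compounds plus 3 SD, set per campaign, cut at about 25% in these data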
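Test system: human TDP2 enzyme; Input: 120 nM TDP2 per well; Buffer or medium: Mg2+-containing Tris-HCl buffer, pH 7.5; Reagent: 5 mM T5PNP; Dosing: 12.8 µM single point, 1% DMSO; Incubation: reaction 2 h, 37 °C; Detection: p-Nitrophenol epi absorbance; Read-out: % inhibition relative to enzyme-containing and enzyme-free wells; Replicates: single well per compound.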
E coli Lon conf = E. coli Lon protease inhibitor retest, confirmation, biochemical, fluorescence polarization | shares compounds with E coli Lon inh | purified E. coli Lon | inhibition, % at 7.94 µM | 31% of 1,400 active; in the data active = inhibition above about 16%
PRMT1 inh conf = PRMT1 methyltransferase inhibitors, confirmation, biochemical, fluorescence polarization, triplicate; shares compounds with PRMT1 inh; recombinant His-PRMT1, activity-based probe fluorescence polarization; inhibition, % at 2.79 µM; 42% of 3,300 active;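 active = mean inhibition across replicates above the hit cutoff derived for the earlier primary screen, cut at about 22% in these data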
TDP2 inh conf = human TDP2 enzyme inhibitors, retest, confirmation, biochemical, epi absorbance, recombinant enzyme. inhibition, % at 12.8 µM. AID 743263, 2014. 22% of 1,100 active. absorbance read-out. shares compounds with TDP2 absorb; in the data active = inhibition above about 25%
Hits are given with their value; n = inactive; x = no result shown; + = active, no number. The list is not random: actives were taken first. Their share in the collection is about 2.5%.

SMILES	E coli Lon inh	PRMT1 inh	PAD4 inh	GSTO1 inh	TDP2 absorb	PRMT1 inh conf	others
CC(C)C1NC2(C(=O)c3ccccc3C2=O)C2C(=O)N(c3ccc(F)cc3)C(=O)C12 (centres undefined)	50	33	n	n	40	44	E coli Lon conf=n;TDP2 inh conf=n
COc1ccc(S[C@]2(C(=O)N3CCOCC3)CC(=O)N(C(=O)/C=C/c3ccccc3)[C@@H]2c2ccc(OC)cc2)cc1	x	n	x	x	n	x
O=C1CC(N2CCC(O)(c3ccc(Cl)cc3)CC2)C(=O)N1Cc1ccc(N2CCCC2=O)cc1 (centres undefined)	n	63.0	n	n	n	n
NCCNc1ccc([N+](=O)[O-])c(Sc2nc3ccccc3[nH]2)c1	n	n	n	n	n	x
O=C(N[C@H](Cc1ccccc1)C(=O)N1CCN(C(=O)N2CCOCC2)CC1)[C@H]1O[C@@H](n2ccc(=O)[nH]c2=O)[C@H](O)[C@@H]1O	x	n	x	x	n	x
CCOC(=O)/C(C#N)=C\c1ccc2c(c1)OCO2	n	n	n	n	n	x
Cc1cc(OC(C)C(=O)NC(Cc2c[nH]c3ccc(O)cc23)C(=O)O)c2c(C)c(C)c(=O)oc2c1 (centres undefined)	n	n	n	n	n	x
N#Cc1c([N+](=O)[O-])cc([N+](=O)[O-])cc1S(=O)(=O)Cc1ccccc1	n	72	n	x	n	61
Cc1ccc(C)c(-n2c3nc(=O)[nH]c(=O)c-3cc3cc([N+](=O)[O-])ccc32)c1	60	26	n	n	52	n	E coli Lon conf=n;TDP2 inh conf=40
CC1=NN(c2ccc(C(=O)O)cc2)C(=O)/C1=C/c1ccc(-c2ccccc2F)o1	n	x	n	n	x	x
Cc1cc(O)c(C2=Nc3ccccc3SC(c3ccc(Cl)cc3)C2)c(=O)o1 (centres undefined)	n	37	n	n	n	n
Cc1ccc(C)c(NC(=O)CN2C(=O)CCSc3ccccc32)c1	x	n	x	x	n	x
CN(C)CCNc1ccc2ncn3c4ccc(O)cc4c(=O)c1c23	+	67	x	x	31	88	E coli Lon conf=+;TDP2 inh conf=n
COc1ccc(NC(=O)c2cc3ccccc3cc2OC)cc1	n	n	n	n	n	x
CCOc1c(OC(C)=O)ccc(/C=C2\N=C(SCC)SC2=O)c1[N+](=O)[O-]	n	27	n	n	n	n
Cn1c(=O)c2c([nH]c(=S)n2CCCc2ccccc2)n(C)c1=O	n	40.9	n	n	n	64.2
CN(C)c1ccc2nc3ccc(=O)cc-3sc2c1	40	60	x	x	31	35	E coli Lon conf=44;TDP2 inh conf=n
CCOc1ccc(-n2c(SCC(=O)c3ccc4ccccc4c3)nnc2-c2ccco2)cc1	x	46	x	x	n	n
CCOC(=O)c1sc(NC(=O)C(C)C)c(C#N)c1C	n	29	n	n	n	n
COC(=O)C1CN(C2CCCC2)CCS(=O)(=O)N1Cc1ccc(Cl)cc1 (centres undefined)	x	n	x	x	n	x
CCOC(=O)c1c(C)nc(SCC(N)=O)c(C#N)c1-c1ccccc1	n	35	n	n	n	n
CC(C)c1ccc(-c2csc3nc[nH]c(=O)c23)cc1	n	n	n	n	n	x
O=C1CCCC(=O)C1CS(=O)(=O)c1ccccc1	n	44	n	n	n	27
Cc1c(N)cc(N)cc1C(=O)O	61	32	n	n	31	n	E coli Lon conf=n;TDP2 inh conf=n
COc1ccc(C(=O)NC(=S)SCC(=O)O)cc1	n	n	n	n	n	x
SMILES	E coli Lon inh	PRMT1 inh	PAD4 inh	GSTO1 inh	TDP2 absorb	PRMT1 inh conf	others
COc1cccc(/C=N/n2c(COc3ccccc3)n[nH]c2=S)c1OC	n	27	n	n	n	n
Nc1cc(S(=O)(=O)O)cc2ccc(S(=O)(=O)O)cc12	n	35.1	x	x	n	n
Clc1ccccc1N=Nc1ccccn1	+	63	x	x	42	x	E coli Lon conf=n;TDP2 inh conf=27
COc1ccc(C2CC(c3cccs3)=NN2S(C)(=O)=O)cc1 (centres undefined)	n	n	n	n	n	x
O=C1C=CC(=Nc2ccc(F)cc2)O1	n	50.3	x	x	n	79.4
O=C(O)/C=C\C(=O)Nc1ccccc1C#Cc1ccccc1	n	n	n	n	n	x
COc1ccc(N2CCN(CC(=O)N3c4ccccc4CC3C)CC2)cc1 (centres undefined)	18	n	n	n	26	x	E coli Lon conf=n;TDP2 inh conf=n
O=C(Nc1cccc(C(F)(F)F)c1)OCCCN1CCC2(CCC(c3ccccc3)CC2)C1=O (centres undefined)	x	n	x	x	n	x
COc1ccc(C2c3sc(=O)[nH]c3SC3C(=O)N(c4ccccc4)C(=O)C32)cc1 (centres undefined)	n	27	n	n	n	n
Cc1ccc(Cl)cc1N1C(=O)CC(Sc2ncccn2)C1=O (centres undefined)	n	31.8	n	n	n	n
COC(C(=O)NNS(=O)(=O)c1ccccc1[N+](=O)[O-])c1ccccc1 (centres undefined)	n	n	x	x	n	x
CCOc1ccc2[nH]c(=O)c(CN(Cc3ccco3)C(=O)c3ccc(Br)cc3)cc2c1	n	36	x	x	n	n
O=C1Nc2cc(S(=O)(=O)N3CCCC3)ccc2N2CCCC12 (centres undefined)	n	n	n	n	n	x
Cc1ccc(S(=O)(=O)C=CS(=O)(=O)c2ccc(C)cc2)cc1	n	90	x	x	n	95
N#CCc1c(C#N)c(N)nc(Nc2ccccc2)c1C#N	n	40	n	n	n	n
O=C(CSc1nccc(=O)[nH]1)Nc1ccc(S(=O)(=O)N2CCOCC2)cc1	n	49	n	n	n	n
COc1ccc(C(=O)/C=C/C(=O)N(CC(=O)NC2CCCCC2)Cc2cccs2)c(O)c1	n	38.4	n	n	n	65.1
Cc1ccc(NNC(N)=S)cc1Cl	n	28.0	n	n	n	n
Cc1ccc(NC(=O)NNS(=O)(=O)c2ccc(Br)cc2)cc1	n	n	n	n	n	x
N#C/C(=C\C=C\c1ccccc1[N+](=O)[O-])C(=O)NC1CCCCC1	n	x	n	n	x	x
CC(=C/c1ccccc1)/C=N/n1c(C)n[nH]c1=S	n	n	n	n	n	x
O=C(O)c1ccc(-n2c(O)c(C=C3N=c4ccccc4=N3)sc2=S)cc1	n	30	n	n	n	n

Screening data from PubChem.
